Our source for the Activity, Ki and Activity (Counts/minute) values is ChEMBL document CHEMBL1144343 (J Med Chem, 2005).

In one assay the test system is NG108-15. As to the kind of experiment: Effect on neurite outgrowth in NG108-15 cells after treatment for 3 days (control 2.26%).
Assay [1] concerns the target T1, Angiotensin II receptor (AT-1) type-1 (Rattus norvegicus, UniProt P29089+P25095).
T1 sequence (P29089 whole entry): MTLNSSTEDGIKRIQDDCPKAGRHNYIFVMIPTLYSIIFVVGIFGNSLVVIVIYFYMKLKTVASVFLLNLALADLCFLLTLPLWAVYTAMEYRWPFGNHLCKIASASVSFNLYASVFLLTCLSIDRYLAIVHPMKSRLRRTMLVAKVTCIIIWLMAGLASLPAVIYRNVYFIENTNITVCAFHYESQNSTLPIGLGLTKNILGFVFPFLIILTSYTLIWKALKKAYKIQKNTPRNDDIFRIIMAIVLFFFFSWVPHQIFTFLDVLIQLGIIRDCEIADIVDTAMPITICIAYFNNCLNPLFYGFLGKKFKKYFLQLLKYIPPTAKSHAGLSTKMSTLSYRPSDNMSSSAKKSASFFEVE
T1 sequence (P25095 whole entry): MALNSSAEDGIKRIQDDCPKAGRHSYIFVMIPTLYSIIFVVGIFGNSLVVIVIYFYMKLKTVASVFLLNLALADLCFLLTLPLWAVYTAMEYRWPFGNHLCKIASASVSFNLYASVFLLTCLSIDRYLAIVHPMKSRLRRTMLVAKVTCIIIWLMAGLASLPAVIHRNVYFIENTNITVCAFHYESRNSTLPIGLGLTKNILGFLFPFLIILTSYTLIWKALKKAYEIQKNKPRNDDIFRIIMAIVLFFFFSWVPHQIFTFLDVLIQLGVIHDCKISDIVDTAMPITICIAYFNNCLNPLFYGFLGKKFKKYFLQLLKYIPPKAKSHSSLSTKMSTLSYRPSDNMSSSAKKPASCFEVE
The assay is described as follows: Displacement of [125I]-Ang II from angiotensin II receptor type 1 in rat liver membranes. The assay is classed as cell membranes, Membrane.

In assay [2] the target is T2, Type-2 angiotensin II receptor (Homo sapiens) (UniProt P50052).
T2 sequence (whole entry): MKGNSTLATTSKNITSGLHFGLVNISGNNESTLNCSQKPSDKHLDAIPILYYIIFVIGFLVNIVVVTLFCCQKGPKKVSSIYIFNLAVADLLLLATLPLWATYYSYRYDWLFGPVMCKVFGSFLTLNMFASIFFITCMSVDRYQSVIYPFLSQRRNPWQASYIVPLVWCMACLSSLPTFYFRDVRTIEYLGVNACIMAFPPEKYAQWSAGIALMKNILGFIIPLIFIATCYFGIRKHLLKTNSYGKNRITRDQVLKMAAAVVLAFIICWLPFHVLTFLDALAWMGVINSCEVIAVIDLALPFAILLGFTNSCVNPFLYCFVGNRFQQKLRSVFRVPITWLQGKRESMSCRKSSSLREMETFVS
The assay is described as follows: Effect on [3H]thymidine incorporation into PC12 cells expressing AT2 receptors at 1.0 uM. Particulars: PC-12.

Assay [3] has as its target T3, Type-2 angiotensin II receptor (Homo sapiens, UniProt P50052).
T3 sequence (P50052 whole entry): T2 sequence (whole entry)
As to the kind of experiment: Displacement of [125I]-Ang II from angiotensin II receptor type 2 in pig uterus myometrium. Also noted: species or system Sus scrofa. The settings on record: target entry is the homologue from another species. Put shortly: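 Porcine uterine myometrial membranes (10 mg tissue equivalent) with 1 µM losartan to block AT1. Tris-HCl pH 7.4 buffer with NaCl, MgCl2, EDTA, 0.2% BSA and peptidase inhibitors. Filtration, γ-counting; nonspecific binding with 1 µM Ang II.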

The structures appear in SMILES notation. Where a SMILES comes first, the peptide text is derived from it. [ ]: non-standard residue; d: D form. Phe(4-NH2) = Nc1ccc(C[C@H](N)C(=O)O)cc1

`NC(N)=NCCC[C@H](NC(=O)[C@@H](N)CC(=O)O)C(=O)Nc1cccc2c1N[C@@H](Cc1ccc(O)cc1)C(=O)N(CC(=O)N[C@@H](Cc1c[nH]cn1)C(=O)N1CCC[C@H]1C(=O)N[C@@H](Cc1ccccc1)C(=O)O)C2` yielded an Activity in the assay on NG108-15 of 9.35%. Moreover, the Ki in assay [1] was greater than 10 µM.
`CC[C@@H](C)[C@@H](C(=O)N[C@@H](Cc1c[nH]cn1)C(=O)N1CCC[C@H]1C(=O)N[C@@H](Cc1ccccc1)C(=O)O)N1Cc2cccc(NC(=O)[C@@H](NC(=O)[C@H](CCCN=C(N)N)NC(=O)[C@@H](N)CC(=O)O)C(C)C)c2N[C@@H](Cc2ccc(O)cc2)C1=O` returned a Ki in assay [1] greater than 10 µM.
As for `CC(C)[C@H](NC(=O)[C@H](CCCN=C(N)N)NC(=O)[C@@H](N)CC(=O)O)C(=O)Nc1ccc2c(c1)CN(CC(=O)N[C@@H](Cc1c[nH]cn1)C(=O)N1CCC[C@H]1C(=O)N[C@@H](Cc1ccccc1)C(=O)O)C(=O)[C@H](Cc1ccc(O)cc1)N2`, the Activity in the assay on NG108-15 stood at 11.1%. The Ki is greater than 10 µM in assay [1] and 0.003 µM in assay [3]. The Activity (Counts/minute) in assay [2] worked out at 45400.
For the compound `NC(N)=NCCC[C@H](NC(=O)[C@@H](N)CC(=O)O)C(=O)Nc1ccc2c(c1)CN(CC(=O)N[C@@H](Cc1c[nH]cn1)C(=O)N1CCC[C@H]1C(=O)N[C@@H](Cc1ccccc1)C(=O)O)C(=O)[C@H](Cc1ccc(O)cc1)N2`, in assay [1], the Ki is greater than 10 µM.
Regarding `CC(C)[C@H](NC(=O)[C@H](CCCN=C(N)N)NC(=O)[C@@H](N)CC(=O)O)C(=O)Nc1cccc2c1N[C@@H](Cc1ccc(O)cc1)C(=O)N(CC(=O)N[C@@H](Cc1c[nH]cn1)C(=O)N1CCC[C@H]1C(=O)N[C@@H](Cc1ccccc1)C(=O)O)C2`, the Activity with NG108-15 stood at 9.88%. For the same compound, the Ki in assay [1] was greater than 10 µM.
`C[C@H](NC(=O)[C@@H](N)CC(=O)O)C(=O)Nc1cccc2c1N[C@@H](Cc1ccc(O)cc1)C(=O)N(CC(=O)N[C@@H](Cc1c[nH]cn1)C(=O)N1CCC[C@H]1C(=O)N[C@@H](Cc1ccccc1)C(=O)O)C2`: the Ki in assay [1] was greater than 10 µM.
Consider `CC[C@H](C)[C@H](NC(=O)[C@H](Cc1ccc(O)cc1)NC(=O)[C@@H](NC(=O)[C@H](CCCN=C(N)N)NC(=O)[C@@H](N)CC(=O)O)C(C)C)C(=O)N[C@@H](Cc1ccc(N)cc1)C(=O)N1CCC[C@H]1C(=O)N[C@@H](Cc1ccccc1)C(=O)O` (H-DRVYI[Phe(4-NH2)]PF-OH), for which the Ki in assay [1] was greater than 10 µM.
Turning to `CC[C@@H](C)[C@@H](C(=O)N[C@@H](Cc1c[nH]cn1)C(=O)N1CCC[C@H]1C(=O)N[C@@H](Cc1ccccc1)C(=O)O)N1Cc2cccc(NC(=O)[C@H](CCCN=C(N)N)NC(=O)[C@@H](N)CC(=O)O)c2N[C@@H](Cc2ccc(O)cc2)C1=O`, in assay [1], the Ki is greater than 10 µM.
With `Cc1cc(Cn2cnc3c2C[C@@H](C(=O)O)N(C(=O)C(c2ccccc2)c2ccccc2)C3)ccc1N(C)C`, the Activity (Counts/minute) in assay [2] worked out at 68700.
The compound `CC(C)[C@H](NC(=O)[C@H](C)NC(=O)[C@@H](N)CC(=O)O)C(=O)Nc1cccc2c1N[C@@H](Cc1ccc(O)cc1)C(=O)N(CC(=O)N[C@@H](Cc1c[nH]cn1)C(=O)N1CCC[C@H]1C(=O)N[C@@H](Cc1ccccc1)C(=O)O)C2` returned a Ki in assay [1] greater than 10 µM.
